According to ChEMBL document CHEMBL3600295, “Synthesis and biological evaluation of a series of fatty acid amides from Echinacea” (Bioorg Med Chem Lett, 2015):
Calls of active or inactive are those of the source. The rule behind the calls is not given here.

Key:
RAW264.7 [1] = test: Cytotoxicity against mouse RAW264.7 cells at 100 uM incubated for 18 hrs by LDH release assay; format: cell-based; settings: raw264.7, 18 h
In short: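 RAW 264.7 murine macrophage-like cells were treated with compound for 18 h. Culture supernatants were then collected and assayed for lactate dehydrogenase activity released from dead or dying cells, using a commercial LDH cytotoxicity kit. Vehicle and lysis-buffer controls were included. Data are means ± SD, n = 2.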

RAW264.7 [2] = test: Inhibition of LPS-induced TNFalpha production in mouse RAW264.7 cells at 100 uM incubated for 18 hrs by ELISA method; format: functional; settings: for inhibition at 100 µM: RAW264.7, 18 h
In short: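 RAW 264.7 cells were co-treated with compound plus 10 ng/mL LPS (R595) for 18 h. Supernatant TNF-α was measured by commercial ELISA and compared with cells stimulated with LPS only.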

RAW264.7 [3] = test: Effect on TNFalpha production in mouse RAW264.7 cells at 100 uM incubated for 18 hrs by ELISA method; format: cell-based; settings: raw264.7, 18 h
In short: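 Compound alone, without LPS, was added to RAW 264.7 murine macrophage-like cells and incubated 18 h. TNF-α in culture supernatants was quantified by commercial ELISA and compared with levels from unstimulated cells.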

## CCCCCCCCCCCc1nc(CC(C)C)cs1
RAW264.7 [1]
  Activity: Non-toxic
RAW264.7 [2]
  inhibition: inactive

## CCCCCCCCCCCC(=O)NCC(C)CC (stereo not drawn)
RAW264.7 [3]
  Activity: Non-toxic
RAW264.7 [1]
  Activity: Non-toxic
RAW264.7 [2]
  inhibition: Active

## CCCCCCCCCC(=O)NCC(C)C [TETRAHYDROPELLITORINE]
RAW264.7 [3]
  Activity: Non-toxic
RAW264.7 [1]
  Activity: Non-toxic
RAW264.7 [2]
  inhibition: Active

## CCCCCCCCCCCC(=O)NCc1ccccc1 [N-BENZYLDODECANAMIDE]
RAW264.7 [3]
  Activity: Non-toxic
RAW264.7 [1]
  Activity: Non-toxic
RAW264.7 [2]
  inhibition at 100 µM: 32.4%

## CCCCCC(=O)NCC(C)C
RAW264.7 [3]
  Activity: Non-toxic
RAW264.7 [1]
  Activity: Non-toxic
RAW264.7 [2]
  inhibition: Active

## CCCCCCC/C=C/C=C/C(=O)NCC(C)C
RAW264.7 [3]
  Activity: Non-toxic
RAW264.7 [1]
  Activity: Non-toxic
RAW264.7 [2]
  inhibition: Active

## CCCCCCCC(=O)NCC(C)C
RAW264.7 [3]
  Activity: Non-toxic
RAW264.7 [1]
  Activity: Non-toxic
RAW264.7 [2]
  inhibition: Active

## CCCCCCCCCCCC(=O)NCCCCCC
RAW264.7 [3]
  Activity: Non-toxic
RAW264.7 [1]
  Activity: Non-toxic
RAW264.7 [2]
  inhibition: Active

## CCCCCCCCC/C=C/C(=O)NCC(C)C
RAW264.7 [3]
  Activity: Non-toxic
RAW264.7 [1]
  Activity: Non-toxic
RAW264.7 [2]
  inhibition: Active

## CCCCCCCCC/C=C/C(=O)NCc1ccccc1
RAW264.7 [3]
  Activity: Non-toxic
RAW264.7 [1]
  Activity: Non-toxic
RAW264.7 [2]
  inhibition at 100 µM: 29.8%

## CCCCCCCCCCCc1nc(C(C)C)cs1
RAW264.7 [1]
  Activity: Non-toxic
RAW264.7 [2]
  inhibition: inactive

## CCCCCCCCCCCC(=O)NCC(C)C
RAW264.7 [3]
  Activity: Non-toxic
RAW264.7 [1]
  Activity: Non-toxic
RAW264.7 [2]
  inhibition: Active

## CCCCCCCCC/C=C/C(=O)NCC(C)CC (stereo not drawn)
RAW264.7 [3]
  Activity: Non-toxic
RAW264.7 [1]
  Activity: Toxic
RAW264.7 [2]
  inhibition: Active

## CCCCCCCCCCCCNCC(C)C
RAW264.7 [3]
  Activity: Non-toxic
RAW264.7 [1]
  Activity: Toxic
RAW264.7 [2]
  inhibition at 100 µM: 99.8%

## CCCC(=O)NCC(C)C
RAW264.7 [3]
  Activity: Non-toxic
RAW264.7 [1]
  Activity: Non-toxic
RAW264.7 [2]
  inhibition: Active
